Test results reported in ChEMBL document CHEMBL1255227, “Novel pyridylmethylamines as highly selective 5-HT(1A) superagonists” (J Med Chem, 2010).

Legend:
[1] = Displacement of [3H]8-OH-DPAT from 5-HT1A receptor in pig cortex membranes; assay type: cell membranes, Sus scrofa
[2] = Displacement of [3H]Prazosin from adrenergic alpha1 receptor in pig cortex membranes; assay type: cell membranes, Sus scrofa
D(3) dopamine receptor = D(3) dopamine receptor (Homo sapiens, UniProt P35462); assay: Displacement of [3H]Spiperone from human dopamine D3 receptor
D(3) dopamine receptor, sequence (P35462 whole entry): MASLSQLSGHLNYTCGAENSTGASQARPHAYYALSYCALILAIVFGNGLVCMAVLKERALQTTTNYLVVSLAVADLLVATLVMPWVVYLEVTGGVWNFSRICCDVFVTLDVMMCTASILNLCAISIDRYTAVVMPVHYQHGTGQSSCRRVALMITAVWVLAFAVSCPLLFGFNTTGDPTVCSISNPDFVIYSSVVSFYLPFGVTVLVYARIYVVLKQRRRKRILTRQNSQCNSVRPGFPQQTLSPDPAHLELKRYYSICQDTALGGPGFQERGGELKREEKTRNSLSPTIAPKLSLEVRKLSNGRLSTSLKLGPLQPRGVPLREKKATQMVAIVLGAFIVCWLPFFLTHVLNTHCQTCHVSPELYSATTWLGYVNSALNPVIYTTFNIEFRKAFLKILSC
Procedure, shortened: (§1)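 Membranes from CHO cells stably expressing the human receptor, at 5-20 μg protein/assay tube, were competed against [3H]spiperone at 0.1-0.4 nM final. […] IC50 came from sigmoid nonlinear regression.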

[3] = Displacement of [3H]WAY-100635 from 5-HT1A receptor in pig cortex membranes; assay type: cell membranes, Sus scrofa
D(1A) dopamine receptor = D(1A) dopamine receptor (Sus scrofa, UniProt P50130); assay: Displacement of [3H]SCH23390 from dopamine D1 receptor in pig striatal membranes
D(1A) dopamine receptor, sequence (P50130 whole entry): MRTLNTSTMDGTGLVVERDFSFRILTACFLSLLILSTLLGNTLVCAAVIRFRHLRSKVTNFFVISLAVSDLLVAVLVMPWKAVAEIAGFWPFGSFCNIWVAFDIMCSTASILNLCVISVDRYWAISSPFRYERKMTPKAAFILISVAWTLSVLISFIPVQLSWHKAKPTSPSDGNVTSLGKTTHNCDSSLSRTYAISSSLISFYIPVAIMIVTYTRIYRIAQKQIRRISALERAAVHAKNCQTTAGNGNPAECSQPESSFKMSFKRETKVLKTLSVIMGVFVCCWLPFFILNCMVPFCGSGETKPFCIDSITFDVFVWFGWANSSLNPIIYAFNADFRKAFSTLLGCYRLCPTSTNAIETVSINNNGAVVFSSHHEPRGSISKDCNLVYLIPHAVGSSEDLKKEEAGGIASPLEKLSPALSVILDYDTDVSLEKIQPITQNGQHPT

D(2) dopamine receptor [4] = target: T1, D(2) dopamine receptor (Homo sapiens, UniProt P14416); assay: Displacement of [3H]Spiperone from human dopamine D2 short receptor; procedure, shortened: as §1
T1 sequence (P14416 whole entry): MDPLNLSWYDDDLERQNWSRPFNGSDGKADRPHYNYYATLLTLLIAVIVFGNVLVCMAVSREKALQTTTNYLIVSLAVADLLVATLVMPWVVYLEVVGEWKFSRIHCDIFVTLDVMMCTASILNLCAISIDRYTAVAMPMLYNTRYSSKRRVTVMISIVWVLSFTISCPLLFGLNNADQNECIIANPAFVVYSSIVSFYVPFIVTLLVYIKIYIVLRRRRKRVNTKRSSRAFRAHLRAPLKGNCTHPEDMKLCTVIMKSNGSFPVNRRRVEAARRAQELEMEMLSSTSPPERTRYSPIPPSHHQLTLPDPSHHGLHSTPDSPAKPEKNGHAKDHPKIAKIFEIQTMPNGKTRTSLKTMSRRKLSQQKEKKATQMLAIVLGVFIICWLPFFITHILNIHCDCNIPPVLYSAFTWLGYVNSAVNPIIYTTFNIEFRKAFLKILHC

[5] = target: T2, 5-hydroxytryptamine receptor 1A (Homo sapiens) (UniProt P08908); assay: Intrinsic activity at human 5-HT1A receptor expressed in CHO cells assessed as increase of serotonin-induced [35S]GTPgammaS binding relative to serotonin; assay type: functional, cell-based
T2 sequence (whole entry): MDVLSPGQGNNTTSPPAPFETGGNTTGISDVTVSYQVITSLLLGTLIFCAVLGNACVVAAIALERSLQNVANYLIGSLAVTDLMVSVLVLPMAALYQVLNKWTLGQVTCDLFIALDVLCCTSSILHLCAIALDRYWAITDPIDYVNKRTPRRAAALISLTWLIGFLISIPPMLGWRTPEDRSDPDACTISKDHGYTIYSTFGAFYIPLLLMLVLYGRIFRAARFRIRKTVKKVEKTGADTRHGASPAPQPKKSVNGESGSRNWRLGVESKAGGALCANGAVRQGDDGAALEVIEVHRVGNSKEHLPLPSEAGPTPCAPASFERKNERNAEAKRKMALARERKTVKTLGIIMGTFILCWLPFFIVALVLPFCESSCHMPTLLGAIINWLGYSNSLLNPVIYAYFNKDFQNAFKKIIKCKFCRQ
Procedure, shortened: (§2)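 Membranes from CHO cells stably expressing human 5-HT1A were incubated with 0.1 nM [35S]GTPγS and test compound at eight concentrations (0.01-10000 nM), in hexaduplicate. Values come from a mean curve of four experiments. Emax is expressed relative to the maximal serotonin effect.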

D(2) dopamine receptor [6] = target: T1, D(2) dopamine receptor; assay: Displacement of [3H]Spiperone from human dopamine D2 long receptor; procedure, shortened: as §1
[7] = Displacement of [3H]RX821002 from adrenergic alpha2 receptor in pig cortex membranes
D(4) dopamine receptor = target: T3, D(4) dopamine receptor (Homo sapiens, UniProt P21917); assay: Displacement of [3H]Spiperone from human dopamine D4.4 receptor; procedure, shortened: as §1
T3 sequence (P21917 whole entry): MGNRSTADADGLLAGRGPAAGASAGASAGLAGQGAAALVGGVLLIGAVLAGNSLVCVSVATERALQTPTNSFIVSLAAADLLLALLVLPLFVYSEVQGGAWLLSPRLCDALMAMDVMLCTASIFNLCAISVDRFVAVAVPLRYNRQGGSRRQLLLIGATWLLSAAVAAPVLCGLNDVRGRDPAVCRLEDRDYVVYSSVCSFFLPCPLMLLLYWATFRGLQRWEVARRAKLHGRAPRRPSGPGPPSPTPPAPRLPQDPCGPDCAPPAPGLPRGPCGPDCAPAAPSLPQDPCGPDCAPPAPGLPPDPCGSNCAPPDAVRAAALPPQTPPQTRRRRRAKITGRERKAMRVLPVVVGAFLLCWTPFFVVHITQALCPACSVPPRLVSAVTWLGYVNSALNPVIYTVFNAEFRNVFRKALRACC

[8] = target: T4, 5-hydroxytryptamine receptor 1A (Homo sapiens, UniProt P08908); assay: Intrinsic activity at human 5-HT1A receptor expressed in CHO cells assessed as increase of serotonin-induced [35S]GTPgammaS binding; assay type: functional, cell-based; procedure, shortened: as §2
T4 sequence (P08908 whole entry): T2 sequence (whole entry)

[9] = target: 5-hydroxytryptamine receptor 2A (Sus scrofa, UniProt P50129); assay: Displacement of [3H]Ketanserin from 5-HT2 receptor in pig cortex membranes; assay type: cell membranes
5-hydroxytryptamine receptor 2A, sequence (P50129 whole entry): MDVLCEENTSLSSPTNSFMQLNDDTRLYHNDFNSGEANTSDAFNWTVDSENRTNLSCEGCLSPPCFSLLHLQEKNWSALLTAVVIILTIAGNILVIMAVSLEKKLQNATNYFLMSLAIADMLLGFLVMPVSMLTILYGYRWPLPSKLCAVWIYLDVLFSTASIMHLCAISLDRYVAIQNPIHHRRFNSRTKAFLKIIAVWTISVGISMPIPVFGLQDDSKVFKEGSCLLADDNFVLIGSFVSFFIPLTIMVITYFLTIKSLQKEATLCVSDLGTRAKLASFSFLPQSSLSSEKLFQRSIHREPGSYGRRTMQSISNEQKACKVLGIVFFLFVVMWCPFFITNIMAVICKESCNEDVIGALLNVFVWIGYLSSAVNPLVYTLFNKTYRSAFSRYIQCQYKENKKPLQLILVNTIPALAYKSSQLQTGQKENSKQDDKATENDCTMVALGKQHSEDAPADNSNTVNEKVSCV

Mus musculus = assay: Antinociceptive activity against formalin-induced inflammatory pain in mouse assessed as reduction of paw licking at 1 mg/kg, ip; assay type: functional; design: scale not given: the % may be the effect or the level left; settings: route intraperitoneal

SMILES	Ki [1] [nM]	Ki [2] [nM]	Ki (D(3) dopamine receptor) [nM]	Ki [3] [nM]	Ki (D(1A) dopamine receptor) [nM]	Ki (D(2) dopamine receptor [4]) [nM]	Emax [5] [%]	Ki (D(2) dopamine receptor [6]) [nM]	Ki [7] [nM]	Ki (D(4) dopamine receptor) [nM]	EC50 [8] [nM]	Ki [9] [nM]	Activity (Mus musculus) [%]
Cc1ccc(CNCC2(F)CCN(C(=O)c3coc4ccccc34)CC2)nc1	1.1	2800	12000	4.2	48000	28000	101	27000	2800	590	16	53000	–
Cc1ccc(CNCC2(F)CCN(C(=O)c3cc(Br)cs3)CC2)nc1	1.8	2300	19000	6.2	34000	100000	116	73000	3500	2000	17	18000	–
Cc1ccc(CNCC2(F)CCN(C(=O)c3csc4ccccc34)CC2)nc1	0.86	2000	8700	2.7	45000	54000	124	20000	1700	460	10	22000	–
Cc1ccc(CNCC2(F)CCN(C(=O)c3cnn4ccccc34)CC2)nc1	–	–	–	93	–	–	96	–	–	–	310	–	–
Cc1ccc(CNCC2(F)CCN(C(=O)c3cc4ccccc4s3)CC2)nc1	–	–	–	190	–	–	116	–	–	–	240	–	–
Cc1ccc(CNCC2(F)CCN(C(=O)C34CC5CC(CC(O)(C5)C3)C4)CC2)nc1	–	–	–	1300	–	–	90	–	–	–	600	–	–
Cc1ccc(CNCC2(F)CCN(C(=O)c3cc4ccccc4o3)CC2)nc1	–	–	–	64	–	–	87	–	–	–	34	–	–
Cc1ccc(CNCC2(F)CCN(C(=O)C34CC5CC(CC(Cl)(C5)C3)C4)CC2)nc1	–	–	–	92	–	–	91	–	–	–	48	–	–
Cc1ccc(CNCC2(F)CCN(C(=O)C34CC5CC(CC3C5)C4)CC2)nc1	–	–	–	11	–	–	96	–	–	–	47	–	–
Cc1ccc(CNCC2(F)CCN(C(=O)C34CC5CC(CC(C5)C3)C4)CC2)nc1	–	–	–	17	–	–	98	–	–	–	11	–	–
Cc1ccc(CNCC2(F)CCN(C(=O)c3cccs3)CC2)nc1	–	–	–	27	–	–	91	–	–	–	18	–	45
Cc1ccc(CNCC2(F)CCN(C(=O)c3cc4ccccn4n3)CC2)nc1	–	–	–	180	–	–	80	–	–	–	93	–	–
Cc1ccc(CNCC2(F)CCN(C(=O)c3ccc(F)c(Cl)c3)CC2)nc1 [BEFIRADOL]	0.33	4500	10000	1.1	26000	46000	–	15000	3700	2000	–	23000	–
Cc1ccc(CNCC2(F)CCN(C(=O)c3ccco3)CC2)nc1	–	–	–	62	–	–	81	–	–	–	15	–	35
Cc1ccc(CNCC2(F)CCN(C(=O)c3sc4sccc4c3Cl)CC2)nc1	–	–	–	25	–	–	97	–	–	–	59	–	–
Cc1ccc(CNCC2(F)CCN(C(=O)c3ccc4ccccc4c3)CC2)nc1	–	–	–	15	–	–	110	–	–	–	52	–	–
